Results taken from ChEMBL document CHEMBL1156229, “Pharmacophore development and application toward the identification of novel, small-molecule autotaxin inhibitors” (J Med Chem, 2010).
Activity calls are given as the source filed them. The calls are words filed in the database; no cut-off is given here.

Columns and labels:
Autotaxin [1] = target: T1, Autotaxin (Homo sapiens, UniProt Q13822); test: Inhibition of human recombinant C-terminal FLAG-tagged autotaxin expressed in baculovirus-infected Sf9 cells assessed as FS-3 hydrolysis at 10 uM relative to control
In short: (§1)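 Single-dose screen: inhibitor 10 μM final, purified recombinant human ATX 8.3 nM, FS-3 1 μM, fatty acid free BSA 30 μM in Tris pH 8 buffer (1 mM MgCl2, 1 mM CaCl2, 3 mM KCl, 140 mM NaCl), 37 °C. Fluorescence (ex 485/em 538) read every 2 min; percent activity vs vehicle after no-ATX subtraction at 1 h; mean ± SD of three wells.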

Autotaxin [2] = target: T1, Autotaxin; test: Inhibition of human recombinant C-terminal FLAG-tagged autotaxin expressed in baculovirus-infected Sf9 cells using lysophosphatidylcholine as substrate assessed as choline release by Amplex red reagent assay
In short: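 LPC 16:0 100 μM with purified human ATX 8.3 nM and inhibitor 10 μM final, 30 μM fatty acid free BSA, 50 mM Tris/5 mM CaCl2 pH 7.4, 37 °C. Choline detected by choline oxidase 0.1 U/mL, HRP 1 U/mL, Amplex Red 10 μM; fluorescence ex 560/em 590 every 2 min, percent of vehicle at 1 h after no-ATX subtraction; mean ± SD of three wells.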

Autotaxin [3] = target: T1, Autotaxin; test: Inhibition of human recombinant C-terminal FLAG-tagged autotaxin expressed in baculovirus-infected Sf9 cells assessed as FS-3 hydrolysis
In short: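 Dose response: final inhibitor 30, 10, 3, 1, 0.3, 0.1, 0.03 μM, plus 0.01 and 0.003 μM for some compounds; purified human ATX 8.3 nM, 1 μM FS-3, 30 μM fatty acid free BSA, Tris pH 8 buffer, 37 °C. Fluorescence ex 485/em 538 every 2 min; percent activity vs vehicle at 1 h after no-ATX background subtraction; mean of three wells.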

Autotaxin [4] = target: T1, Autotaxin; test: Inhibition of autotaxin at 10 uM; in short: as §1

| SMILES | inhibition (Autotaxin [1]) | inhibition (Autotaxin [2]) | IC50 (Autotaxin [3]) | inhibition (Autotaxin [4]) | IC50 (Autotaxin [3]; sf9) |
| --- | --- | --- | --- | --- | --- |
| O=C(Nc1ccc(C(=O)Nc2cc(S(=O)(=O)O)cc3cccc(S(=O)(=O)O)c23)cc1)Nc1ccc(C(=O)Nc2cc(S(=O)(=O)O)cc3cccc(S(=O)(=O)O)c23)cc1 | -5% | Active |  |  |  |
| Cc1ccc(/N=N/c2c(S(=O)(=O)O)cc3cc(NC(=O)Nc4ccc5c(O)c(/N=N/c6ccc7cc(S(=O)(=O)O)ccc7c6)c(S(=O)(=O)O)cc5c4)ccc3c2O)c(C)c1 | 67% |  | 18.6 µM |  |  |
| Nc1ccc2cc(S(=O)(=O)O)c(/N=N/c3ccc(-c4ccc(/N=N/c5c(S(=O)(=O)O)cc6cc(S(=O)(=O)O)c(/N=N/c7cccc([N+](=O)[O-])c7)c(N)c6c5O)cc4)cc3)c(O)c2c1 | 65% |  | 28.1 µM |  |  |
| Nc1c(/N=N/c2ccc(-c3ccc(/N=N/c4c(S(=O)(=O)O)cc5cc(S(=O)(=O)O)c(/N=N/c6ccccc6)c(O)c5c4N)cc3)cc2)ccc2c(S(=O)(=O)O)cccc12 | 75% |  | 2.42 µM |  |  |
| COc1ccccc1/N=N/c1c(S(=O)(=O)O)cc2cc(NC(=O)Nc3ccc4c(O)c(/N=N/c5ccc(S(=O)(=O)O)cc5C)c(S(=O)(=O)O)cc4c3)ccc2c1O | 59% |  | 18.2 µM |  |  |
| O=[As](O)(O)c1ccc(Cc2ccc([As](=O)(O)O)cc2)cc1 |  |  |  | 98% |  |
| O=C(Nc1ccc2cc(S(=O)(=O)O)ccc2c1)c1ccc(/N=N/c2c(S(=O)(=O)O)cc3cc(S(=O)(=O)O)cc(NC(=O)c4ccccc4)c3c2O)cc1 | 72% |  | 8.9 µM |  |  |
| Nc1ccc(C(=O)Nc2ccc(C(=O)Nc3ccc4c(O)cc(S(=O)(=O)O)cc4c3)cc2)cc1 | 40% | Active |  |  |  |
| COc1cc(NC(=O)c2ccc(NC(=O)c3ccc(N)cc3)cc2)c(OC)cc1/N=N/c1cc(C)c(/N=N/c2cc(S(=O)(=O)O)c3cccc(S(=O)(=O)O)c3c2)cc1C | 53% |  | 7.6 µM |  |  |
| O=C(Nc1ccc2c(O)c(/N=N/c3ccccc3)c(S(=O)(=O)O)cc2c1)Nc1ccc2c(O)c(/N=N/c3ccc4cc(S(=O)(=O)O)ccc4c3)c(S(=O)(=O)O)cc2c1 | 61% |  | 19.1 µM |  |  |
| Cc1cccc(/N=N/c2c(S(=O)(=O)O)cc3cc(NC(=O)Nc4ccc5c(O)c(/N=N/c6ccc7cc(S(=O)(=O)O)ccc7c6)c(S(=O)(=O)O)cc5c4)ccc3c2O)c1 | 80% |  | 12 µM |  |  |
| COc1ccccc1/N=N/c1c(S(=O)(=O)O)cc2cc(NC(=O)Nc3ccc4c(O)c(/N=N/c5c(N)ccc6cc(S(=O)(=O)O)ccc56)c(S(=O)(=O)O)cc4c3)ccc2c1O | 84% |  | 11.6 µM |  |  |
| Cc1cc(/C(=C2C=C/C(=N\c3ccc(S(=O)(=O)O)cc3)C=C\2)c2ccc(Nc3ccc(S(=O)(=O)O)cc3)cc2)cc(S(=O)(=O)O)c1N | 55% |  | 8.7 µM |  |  |
| Nc1ccc2cc(S(=O)(=O)O)cc(O)c2c1/N=N/c1ccc(NC(=O)c2ccc(C(=O)Nc3ccc(/N=N/c4c(N)ccc5cc(S(=O)(=O)O)cc(O)c45)c(S(=O)(=O)O)c3)cc2)cc1S(=O)(=O)O | 52% |  | 9.8 µM |  |  |
| CC(=O)Nc1cc(/N=N/c2ccc(NC(=O)c3ccc(N)cc3)cc2C)c(S(=O)(=O)O)cc1/N=N/c1ccc(/N=N/c2ccc(S(=O)(=O)O)cc2)cc1 | 74% |  | 5.4 µM |  |  |
| O=C(Nc1ccc(/C=C/c2ccc(NC(=O)c3cc(S(=O)(=O)O)c4cccnc4c3O)cc2S(=O)(=O)O)c(S(=O)(=O)O)c1)c1cc(S(=O)(=O)O)c2cccnc2c1O | 53% |  | 7.4 µM |  |  |
| Nc1ccc2cc(S(=O)(=O)O)cc(O)c2c1/N=N/c1ccc(-c2ccc(/N=N/c3c(S(=O)(=O)O)cc4cc(S(=O)(=O)O)c(/N=N/c5ccc([N+](=O)[O-])cc5)c(N)c4c3O)cc2)cc1 | 57% |  | 17.4 µM |  |  |

| SMILES | inhibition (Autotaxin [1]) | inhibition (Autotaxin [2]) | IC50 (Autotaxin [3]) | inhibition (Autotaxin [4]) | IC50 (Autotaxin [3]; sf9) |
| --- | --- | --- | --- | --- | --- |
| O=S(=O)([O-])c1cccc2c1c(Nc1ccccc1)cc1c2nc2cc(S(=O)(=O)O)c(Nc3ccccc3)cc2[n+]1-c1ccccc1 | 51% |  | 9.3 µM |  |  |
| COc1cc(/N=N/c2cc(S(=O)(=O)O)cc3cc(S(=O)(=O)O)cc(O)c23)c(C)cc1/N=N/c1c(S(=O)(=O)O)cc2cc(Nc3ccccc3)ccc2c1O | 53% |  | 37.6 µM |  |  |
| O=C(Nc1cc(S(=O)(=O)O)cc2cc(S(=O)(=O)O)c(/N=N/c3cc(Nc4nc(O)nc(Nc5ccc(S(=O)(=O)O)cc5)n4)ccc3S(=O)(=O)O)c(O)c12)c1ccccc1 | 76% |  | 7.3 µM |  |  |
| CC1=NN(c2ccc(/C=C/c3ccc(NC(=O)Nc4ccc(/C=C/c5ccc(N6N=C(C)C(/N=N/c7ccccc7C(=O)O)C6=O)cc5S(=O)(=O)O)c(S(=O)(=O)O)c4)cc3S(=O)(=O)O)c(S(=O)(=O)O)c2)C(=O)C1/N=N/c1ccccc1C(=O)O (stereo not drawn) | 13% | Active |  |  |  |
| O=S(=O)(O)c1cc(O)c2ccc(Nc3ccc4c(O)cc(S(=O)(=O)O)cc4c3)cc2c1 | 11% | Active |  |  |  |
| Cc1ccc(C)c(/N=N/c2c(S(=O)(=O)O)cc3cc(NC(=O)Nc4ccc5c(O)c(/N=N/c6ccc7cc(S(=O)(=O)O)ccc7c6)c(S(=O)(=O)O)cc5c4)ccc3c2O)c1 | 65% |  | 15.5 µM |  |  |
| COc1cc(/N=N/c2c(S(=O)(=O)O)cc3cc(NC(=O)Nc4ccc5c(O)c(/N=N/c6ccc7cc(S(=O)(=O)O)ccc7c6)c(S(=O)(=O)O)cc5c4)ccc3c2O)c(C)cc1N | 70% |  | 13.8 µM |  |  |
| Cc1c(N)cc(S(=O)(=O)O)c(/N=N/c2ccc(-c3ccc(/N=N/c4c(S(=O)(=O)O)cc5cc(S(=O)(=O)O)c(/N=N/c6cccc([N+](=O)[O-])c6)c(N)c5c4O)cc3)cc2)c1N | 68% |  | 5.9 µM |  |  |
| Cc1cc(-c2ccc(/N=N/c3c(N)c(S(=O)(=O)O)cc4cc(S(=O)(=O)O)ccc34)c(C)c2)ccc1/N=N/c1cc(S(=O)(=O)O)c2ccccc2c1N | 68% |  | 13.4 µM |  |  |
| Cc1ccccc1/N=N/c1c(S(=O)(=O)O)cc2cc(NC(=O)Nc3ccc4c(O)c(/N=N/c5ccc6cc(S(=O)(=O)O)ccc6c5)c(S(=O)(=O)O)cc4c3)ccc2c1O | 71% |  | 11.6 µM |  |  |
| COc1cc(/N=N/c2ccc3cc(S(=O)(=O)O)cc(S(=O)(=O)O)c3c2)ccc1/N=N/c1ccc(NC(=O)c2ccc(NC(=O)c3ccccc3)cc2)cc1C | 77% |  | 1.7 µM |  |  |
| O=S(=O)(O)c1ccc(-c2c3nc(c(-c4ccc(S(=O)(=O)O)cc4)c4ccc([nH]4)c(-c4ccc(S(=O)(=O)O)cc4)c4ccc([nH]4)c(-c4ccc(S(=O)(=O)O)cc4)c4nc2C=C4)C=C3)cc1 [TETRAPHENYLPORPHINE TETRASULFONIC ACID] | 61% |  |  |  | 7.8 µM |
| CCn1cc(C(=O)O)c(=O)c2cnc(N3CCN(C(=S)Nc4cc(Cl)cc(Cl)c4)CC3)nc21 |  |  |  | 100% |  |
| CC(=O)Nc1ccc(/C=C/c2ccc(NC(=O)Nc3ccc(/C=C/c4ccc(NC(C)=O)cc4S(=O)(=O)O)c(S(=O)(=O)O)c3)cc2S(=O)(=O)O)c(S(=O)(=O)O)c1 | 49% |  | 23 µM |  |  |
| COc1c(C=O)c(O)cc2c1C(=O)c1ccccc1C2=O |  |  |  | 70% |  |
| Nc1c(S(=O)(=O)O)cc2cc(S(=O)(=O)O)ccc2c1/N=N/c1ccc(-c2ccc(/N=N/c3c(N)c(S(=O)(=O)O)cc4cc(S(=O)(=O)O)ccc34)c(S(=O)(=O)O)c2)cc1 | 51% |  | 12.6 µM |  |  |
